ChEMBL document CHEMBL2046398, “Optimization of (2,3-dihydro-1-benzofuran-3-yl)acetic acids: discovery of a non-free fatty acid-like, highly bioavailable G protein-coupled receptor 40/free fatty acid receptor 1 agonist as a glucose-dependent insulinotropic agent” (J Med Chem, 2012)
The source made the active and inactive calls. The rule behind the calls is not given here.

How the values were obtained:
[1] = tested on: HepG2; test: Induction of apoptosis in human HepG2 cells assessed as caspase 3/7 activity at 30 uM after 1 day by CaspaseGlo assay relative to staurosporine; format: cell-based; conditions: hepg2, 24 h
In short: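 HepG2 cells were seeded at 2 × 10⁴ cells/well. They were exposed to compounds for 1 day in DMEM with 0.5% FBS, 2 mM L-glutamine and 1 mM pyruvate. Caspase-3/7 was read by Caspase-Glo luminescence, n = 3. Values are % = (RLU compound − RLU 1% DMSO)/(RLU 30 μM staurosporine − RLU 1% DMSO) × 100.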

[2] = Lipophilicity, log D of the compound at pH 7.4 by HPLC analysis; format: physicochemical; conditions: buffer
In short: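 Log D at pH 7.4 was estimated from HPLC relative retention time against standard compounds.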

[3] = target: T1, Free fatty acid receptor 1 (Homo sapiens, UniProt O14842); test: Agonist activity at human GP40 receptor expressed in CHO cells assessed as increase in intracellular calcium level for 90 secs by FLIPR assay in the presence of 0.1% BSA; format: functional, cell-based
T1 sequence (O14842 whole entry): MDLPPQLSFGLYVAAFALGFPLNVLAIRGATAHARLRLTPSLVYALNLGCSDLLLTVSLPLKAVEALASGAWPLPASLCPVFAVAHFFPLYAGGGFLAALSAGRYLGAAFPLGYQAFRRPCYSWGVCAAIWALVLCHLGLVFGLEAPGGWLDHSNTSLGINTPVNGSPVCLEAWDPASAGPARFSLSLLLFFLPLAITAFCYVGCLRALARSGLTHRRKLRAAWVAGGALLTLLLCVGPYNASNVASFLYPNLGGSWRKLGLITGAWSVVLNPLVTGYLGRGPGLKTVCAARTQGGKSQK

[4] = target: Free fatty acid receptor 1 (Rattus norvegicus, UniProt Q8K3T4); test: Displacement of 3-[4-({2',6'-dimethyl-6-[(4-[3H])-phenylmethoxy]biphenyl-3-yl}methoxy)phenyl]propanoic acid from rat GPR40 expressed in CHO cells after 90 mins by liquid scintillation counting in the presence of 0.2%BSA; format: cell-based
Free fatty acid receptor 1 (Rattus norvegicus, UniProt Q8K3T4), sequence (Q8K3T4 whole entry): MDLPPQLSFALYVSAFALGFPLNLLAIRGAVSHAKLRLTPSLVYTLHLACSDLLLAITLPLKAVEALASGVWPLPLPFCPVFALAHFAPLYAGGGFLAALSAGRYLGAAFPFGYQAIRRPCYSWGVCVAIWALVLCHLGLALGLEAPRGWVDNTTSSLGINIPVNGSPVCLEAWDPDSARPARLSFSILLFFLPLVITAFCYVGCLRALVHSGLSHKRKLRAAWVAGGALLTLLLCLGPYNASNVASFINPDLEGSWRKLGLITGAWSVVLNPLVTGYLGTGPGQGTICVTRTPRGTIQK
In short: (§1)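 Membranes came from CHO lines stably expressing human or rat GPR40/FFA1. Assay buffer was 25 mmol/L Tris-HCl pH 7.5 with 5 mmol/L EDTA, protease inhibitors, 0.05% CHAPS and 0.2% fatty-acid-free BSA. Compounds competed with 2 or 6 nmol/L tritiated phenylpropanoic acid ligand for 90 min at room temperature. Bound ligand was filtered and counted by scintillation. Nonspecific binding used 10 μmol/L unlabeled ligand. IC50 was converted to Ki by Cheng–Prusoff using the measured Kd.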

[5] = target: T1, Free fatty acid receptor 1; test: Agonist activity at human GP40 receptor expressed in CHO cells assessed as increase in intracellular calcium level at 10 uM for 90 secs by FLIPR assay in the presence of 0.1% BSA relative to gamma-linolenic acid; format: functional, cell-based
In short: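 CHO dhfr cells stably expressing human GPR40/FFA1 (NM_005303) plated overnight at 37 °C, 5% CO₂, then loaded 60 min at 37 °C with Fluo 4 AM (2.5 μg/mL), 2.5 mmol/L probenecid and 0.1% fatty acid-free BSA. Ca²⁺ rise after compound addition read on FLIPR Tetra for 90 s. Activity = (test − vehicle)/(10 μM γ-linolenic acid − vehicle) × 100.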

[6] = tested on: Rattus norvegicus; test: Insulinotropic activity in po dosed fasted Wistar fatty rat assessed as […] administered 4 hr prior to glucose-challenge by oral glucose tolerance test relative to vehicle control; format: functional
In short: (§2)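 Female Wistar fatty rats, 12–17 weeks old, were fasted overnight. They were dosed orally with compound in 0.5% methylcellulose 1 h (1 mg/kg) or 4 h (3 mg/kg) before a 1 g/kg oral glucose load. Plasma glucose was sampled to 120 min, n = 6. Effective dose was defined by statistical significance on plasma glucose AUC versus vehicle.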

[7] = target: T1, Free fatty acid receptor 1; test: Displacement of 3-[4-({2',6'-dimethyl-6-[(4-[3H])-phenylmethoxy]biphenyl-3-yl}methoxy)phenyl]propanoic acid from human GPR40 expressed in CHO cells after 90 mins by liquid scintillation counting in the presence of 0.2% BSA; format: cell-based; in short: as §1
[8] = tested on: Rattus norvegicus; test: Insulinotropic activity in po dosed Goto-Kakizaki rat assessed as decrease in plasma glucose level administered 1 hr prior to glucose-challenge by oral glucose tolerance test; format: functional
In short: (§3)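 Male GK rats, 41 weeks old, were fasted overnight. They received compound suspended in 0.5% methylcellulose orally, 1–10 mg/kg, 1 h before a 1 g/kg oral glucose load. Tail-vein blood was taken pre-dose, at 0 min and at 10, 30, 60 and 120 min. Plasma glucose was read by autoanalyzer and insulin by radioimmunoassay, with AUC0–120min. n = 6. Williams/Shirley–Williams tests versus vehicle.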

[9] = tested on: Rattus norvegicus; test: Insulinotropic activity in Goto-Kakizaki rat assessed as increase in plasma insulin secretion at 1 to 10 mg/kg, po administered 1 hr prior to glucose-challenge by oral glucose tolerance test; format: functional, organism-based; conditions: TDE = time-dependent effect; in short: as §3
[10] = tested on: Rattus norvegicus; test: Insulinotropic activity in po dosed Goto-Kakizaki rat assessed as increase in plasma insulin secretion administered 1 hr prior to glucose-challenge by oral glucose tolerance test; format: functional; in short: as §3
[11] = tested on: Rattus norvegicus; test: Insulinotropic activity in Goto-Kakizaki rat assessed as decrease in plasma glucose level at 1 to 10 mg/kg, po administered 1 hr prior to glucose-challenge by oral glucose tolerance test; format: functional, organism-based; conditions: TDE = time-dependent effect; in short: as §3
[12] = tested on: Rattus norvegicus; test: Insulinotropic activity in Goto-Kakizaki rat assessed as increase in plasma insulin secretion at 1 to 10 mg/kg, po after 1 hr measured at glucose charge (0 mins)
[13] = tested on: Rattus norvegicus; test: Insulinotropic activity in po dosed fasted Wistar fatty rat assessed as […] administered 1 hr prior to glucose-challenge by oral glucose tolerance test relative to vehicle control; format: functional; in short: as §2

Structure (SMILES)	Activity [1]	logD [2]	EC50 [3]	Ki [4]	Efficacy [5]	ED [6]	Ki [7]	Activity [8]	Activity [9]	Activity [10]	Activity [11]	Activity [12]	ED [13]	minimal effective dose ([8]; read-out: MED)	minimal effective dose ([10]; read-out: MED)
Cc1cc(OCCCS(C)(=O)=O)cc(C)c1-c1cccc(COc2ccc3c(c2)OC[C@H]3CC(=O)O)c1 [listing 1 of 2 here]	-2.1%	2.58													
Cc1cc(OC2CCN(C)CC2)cc(C)c1-c1cccc(COc2ccc3c(c2)OC[C@H]3CC(=O)O)c1.Cl	-1.3%	3.1	19 nM	66 nM	107%	inactive	8.8 nM								
Cc1cc(OCC2(C)COC2)cc(C)c1-c1cccc(COc2ccc3c(c2)OCC3CC(=O)O)c1 (racemic)	23.6%	3.86	24 nM	83 nM	103%		21 nM								
CCOCCOc1cc(C)c(-c2cccc(COc3ccc4c(c3)OC[C@@H]4CC(=O)O)c2)c(C)c1	10.5%	3.86		7400 nM	103%										
Cc1nc(C)c(COc2cc(C)c(-c3cccc(COc4ccc5c(c4)OC[C@H]5CC(=O)O)c3)c(C)c2)s1	23.1%	4.27	18 nM	360 nM	107%		12 nM								
Cc1cc(OCCCS(C)(=O)=O)cc(C)c1-c1cccc(COc2ccc3c(c2)OC[C@H]3CC(=O)O)c1 [listing 2 of 2 here]					107%			Dose-dependent effect	tde	Dose-dependent effect	tde	Active			
CCS(=O)(=O)CCOc1cc(C)c(-c2cccc(COc3ccc4c(c3)OC[C@H]4CC(=O)O)c2)c(C)c1	-1.3%	2.73	14 nM	170 nM	107%	3 mg/kg	37 nM								
Cc1cc(OCC2(O)CCS(=O)(=O)CC2)cc(C)c1-c1cccc(COc2ccc3c(c2)OC[C@H]3CC(=O)O)c1	-1.8%	2.43	13 nM	170 nM	107%	3 mg/kg	24 nM						inactive		
Cc1c(C)c(-c2cccc(COc3ccc4c(c3)OC[C@H]4CC(=O)O)c2)c(C)c(C)c1OC1CCS(=O)(=O)CC1	12.3%	3.35	29 nM	400 nM	104%		40 nM								
Cc1cc(OCCCN2CCCC2=O)cc(C)c1-c1cccc(COc2ccc3c(c2)OC[C@H]3CC(=O)O)c1	3.9%	3.22	17 nM	170 nM	107%		31 nM								
Cc1cc(OCCCS(C)(=O)=O)c(Cl)c(C)c1-c1cccc(COc2ccc3c(c2)OC[C@H]3CC(=O)O)c1	8.3%	3.07	16 nM	110 nM	104%		19 nM								
Cc1cc(OCC2(C)COC2)cc(C)c1-c1cccc(COc2ccc3c(c2)OC[C@H]3CC(=O)O)c1	21.1%	3.88	18 nM	110 nM	103%		25 nM								
Cc1cc(OCCCS(C)(=O)=O)cc(C)c1-c1cccc(COc2ccc3c(c2)OC[C@H]3CC(=O)O)c1.O						3 mg/kg							1 mg/kg	3 mg/kg	10 mg/kg
CCOCCOc1cc(C)c(-c2cccc(COc3ccc4c(c3)OC[C@H]4CC(=O)O)c2)c(C)c1	1.5%	3.86		240 nM	103%										
Cc1cc(OC2CCS(=O)(=O)CC2)cc(C)c1-c1cccc(COc2ccc3c(c2)OC[C@@H]3CC(=O)O)c1	1.3%	2.84	290 nM	510 nM	103%		300 nM								
Cc1cc(OC2CCS(=O)(=O)CC2)cc(C)c1-c1cccc(COc2ccc3c(c2)OCC3CC(=O)O)c1 (racemic)	0.4%	2.77	39 nM	210 nM	103%		83 nM								
CCOCCOc1cc(C)c(-c2cccc(COc3ccc4c(c3)OCC4CC(=O)O)c2)c(C)c1 (racemic)	3.2%	3.83		300 nM	103%										
Cc1cc(OC2CCS(=O)(=O)CC2)c(F)c(C)c1-c1cccc(COc2ccc3c(c2)OC[C@H]3CC(=O)O)c1	7.9%	2.95	19 nM	270 nM	104%		31 nM								
Cc1cc(OCC2(C)COC2)cc(C)c1-c1cccc(COc2ccc3c(c2)OC[C@@H]3CC(=O)O)c1	20.9%	3.88	270 nM	2200 nM	103%		270 nM								
Cc1cc(OCCCS(C)(=O)=O)c(F)c(C)c1-c1cccc(COc2ccc3c(c2)OC[C@H]3CC(=O)O)c1	-1.1%	2.68	16 nM	200 nM	104%	3 mg/kg	18 nM						1 mg/kg		
Cc1c(C)c(-c2cccc(COc3ccc4c(c3)OC[C@H]4CC(=O)O)c2)c(C)c(C)c1OCCCS(C)(=O)=O	-1.1%	3.12	18 nM	120 nM	104%		33 nM								
CCc1cc(OCCCS(C)(=O)=O)cc(CC)c1-c1cccc(COc2ccc3c(c2)OC[C@H]3CC(=O)O)c1	12.4%	3.17	17 nM	56 nM	104%		11 nM								
Cc1cc(OCc2cccc3nccn23)cc(C)c1-c1cccc(COc2ccc3c(c2)OC[C@H]3CC(=O)O)c1	17.7%	3.8	17 nM	190 nM	107%		15 nM								
Cc1c(Cl)c(OCCCS(C)(=O)=O)c(Cl)c(C)c1-c1cccc(COc2ccc3c(c2)OC[C@H]3CC(=O)O)c1	16.1%	3.53	17 nM	59 nM	104%		12 nM								
Cc1cc(OC2CCS(=O)(=O)CC2)cc(C)c1-c1cccc(COc2ccc3c(c2)OC[C@H]3CC(=O)O)c1	-2.5%	2.75	22 nM	170 nM	103%	3 mg/kg	36 nM						1 mg/kg		
